Shown are actives, neighbours in structure and some others; about 27% of the full set was active somewhere.
CYP2C19 inh: blocks human cytochrome P450 2C19; 96,000 compounds, 21% hits; CYP2C19 Supersomes, luciferin-H EGE luminescence, 30 min; inhibition, % at 5 µM; P33261;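 active = CYP2C19 inhibition above a set limit at 5 µM in the primary screen, cut at about 50% in these data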;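 also: plate controls were negative control wells for no effect and 2.5 mM tranylcypromine positive control for full effect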
Target sequence (P33261 whole entry, looked up): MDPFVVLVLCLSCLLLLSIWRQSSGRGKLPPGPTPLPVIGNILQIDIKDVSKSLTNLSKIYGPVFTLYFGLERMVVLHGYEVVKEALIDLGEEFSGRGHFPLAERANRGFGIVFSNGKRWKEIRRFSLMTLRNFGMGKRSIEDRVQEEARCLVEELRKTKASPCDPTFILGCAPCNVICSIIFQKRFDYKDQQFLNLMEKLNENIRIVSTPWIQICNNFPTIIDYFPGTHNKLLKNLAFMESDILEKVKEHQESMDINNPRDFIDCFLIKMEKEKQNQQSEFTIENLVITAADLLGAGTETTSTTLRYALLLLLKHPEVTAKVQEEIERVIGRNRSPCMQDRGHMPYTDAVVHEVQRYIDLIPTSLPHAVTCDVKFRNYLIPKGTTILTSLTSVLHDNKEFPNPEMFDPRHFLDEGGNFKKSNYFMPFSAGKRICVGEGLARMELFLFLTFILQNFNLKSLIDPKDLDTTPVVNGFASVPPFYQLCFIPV
CYP2C9 act: increases human cytochrome P450 2C9 activity; P11712; recombinant CYP2C9, luciferin-H conversion, luminescence; active compounds read high; factor 1 = untreated enzyme, 0 = blocked; activation factor at 5 µM; 96,000 compounds, 1.4% hits; AID 1024;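 active = activation factor of 2 or more for CYP2C9 at a 5 µM dose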;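 also: 0 = sulfaphenazole-blocked wells and 1 = vehicle-only wells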
Cav32 inh: blocks human Cav3.2 T-type calcium channel. 100,000 compounds, 4% hits. B-score at 10 µM. Cav3.2-expressing cells, Fluo-4 calcium fluorescence FDSS; active compounds read low;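 active = single-dose well whose peak fluorescence ratio is a statistical outlier from its plate by either plate-standardised score or position-corrected B-score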
CYP2C9 inh: inhibitors of human CYP2C9; AID 777; inhibition, % at 5 µM; CYP2C9 Supersomes, luciferin-H conversion, luminescence; 96,000 compounds, 20% hits;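 active = blocking of liver enzyme CYP2C9 beyond about 50% at 5 µM, limit read from the data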
CYP2C19 act: activators of human cytochrome P450 2C19; 96,000 tested, under 10 active; AID 1025; activation factor at 5 µM; recombinant CYP2C19, luciferin-H EGE luminescence; active compounds read high; 0 = fully inhibited enzyme, 1 = untreated enzyme;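 active = activation factor of at least 2 at 5 µM in the primary screen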;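 also: 0 = wells with 2.5 mM tranylcypromine and 1 = vehicle-only wells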
HIV Rev-RRE inh: inhibitors of HIV-1 Rev-RRE RNA interaction | P05866 | Rev peptide-RRE RNA binding, FRET | inhibition, % at 8 µM | 97,000 compounds, 0.79% hits | AID 704;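 active = inhibition above the screen-wide mean plus 3 SD, cut at about 35% in these data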;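 also: 0% = median DMSO wells and 100% = median Neomycin B control wells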
Target sequence (P05866 whole entry, looked up): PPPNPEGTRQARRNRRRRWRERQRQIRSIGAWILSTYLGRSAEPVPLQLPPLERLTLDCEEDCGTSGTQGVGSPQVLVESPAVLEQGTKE
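Test system – labelled RRE RNA duplex and labelled Rev peptide · Reagent – labelled Rev peptide · Doses – one concentration, 8 µM nominal · Incubation – 5 + 15 min at 25 °C · Signal – FRET fluorescence readout · Read-out basis – % inhibition of FRET ratio versus controls · Control set – DMSO wells as 0% and neomycin B wells as 100% inhibition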
An asterisk follows results filed as active; x = no result given.

SMILES | CYP2C19 inh | CYP2C9 act | Cav32 inh | CYP2C9 inh | CYP2C19 act | HIV Rev-RRE inh
CCOC(=O)c1ccc2c(c1)nc(COc1ccc(OC)cc1)n2CC | 75.8* | 0.4 | -1.23 | 55.3* | 0.2 | 10.6
COc1ccc(S(=O)(=O)N(C)CC(=O)NC2CCCCC2)cc1Cl | 52.9* | 2.4* | -0.0496 | -141.2 | 0.5 | 8.1
Cc1nn(Cc2c(F)c(F)c(F)c(F)c2F)c(C)c1NC(=O)c1cccc(COc2ccc(Cl)cc2)c1 | 10.0 | 0.9 | -5.29* | 13.3 | 0.9 | 6.9
Cc1ccc(S(=O)(=O)N(CC(=O)N/N=C/c2cccc(C)c2)c2cccc3cccnc23)cc1 | -11.0 | 0.9 | x | 10.7 | 1.1 | 1.7
CSc1ccccc1NC(=O)c1cc(C(C)C)on1 | -1.5 | 1.4 | -0.763 | -44.4 | 1 | 3.5
O=C(CNC(=S)NC(=O)c1ccco1)c1ccccc1 | 5.5 | 1.4 | 0.5 | -35.5 | 0.9 | -2.5
CCOc1cc(C2C(C#N)=C(N)Oc3n[nH]c(-c4ccccc4)c32)ccc1O (stereo unspecified) | 70.6* | 0.1 | -1.88 | 93.8* | 0.3 | 11.5
CSc1ncc(Cl)c(C(=O)NCc2ccc3c(c2)OCO3)n1 | 22.2 | 0.8 | -0.000204 | 19.5 | 0.8 | 10.2
Cc1ccc2ccc(C3C(=O)c4ccccc4C3=O)nc2c1 | x | x | -1.88 | x | x | 8.1
Cc1onc(-c2ccccc2)c1C(=O)NCc1cccnc1 | 58.7* | 0.7 | 1.03 | 25.2 | 0.4 | x
CCOC(=O)N1CCN(S(=O)(=O)c2ccc3c(c2)oc(=O)n3C)CC1 | 58.5* | 1 | 0.667 | -0.1 | 0.4 | 40.7*
COc1ccc(-n2c(SCC(N)=O)nnc2-c2ccccc2F)cc1 | x | x | 1.01 | x | x | 4.2
NC(=O)C1CCN(C(=O)c2ccc(CS(=O)(=O)c3c(Cl)cccc3Cl)o2)CC1 | -11.5 | 0.9 | -0.0208 | 8.5 | 1.1 | 4.2
CCCc1cc(SCC(=O)Nc2c(C)n(C)n(-c3ccccc3)c2=O)n2c(nc3ccccc32)c1C#N | -16.5 | 0.9 | -0.164 | 10.4 | 1.2 | 40.8*
Cc1cc(Cl)ccc1OCc1nc(-c2ccc(O)cc2)n[nH]1 | 96.8* | 0.1 | -0.581 | 93.8* | 0 | 12.2
Cn1c(=O)oc2cc(S(=O)(=O)N3CCCC(C(=O)Nc4ccccn4)C3)ccc21 (stereo unspecified) | 1.3 | 1 | 0.217 | -3.3 | 1 | 3.2
O=S(=O)(c1ccc(C2=CSC3=NCCN23)cc1)N1CCOCC1 | 55.7* | 0.9 | 0.119 | 11.2 | 0.4 | 3.7
CCOC(=O)C(C)Oc1ccc2c(CC)cc(=O)oc2c1C (stereo unspecified) | 35.4 | 0.4 | -0.732 | 60.3* | 0.6 | 5.0
O=C1CC(C(=O)O)c2ccccc2N1 (stereo unspecified) | 5.4 | 0.9 | -0.481 | 6.5 | 0.9 | 4.3
CCc1ccc(NC(=O)CSc2nnc(COc3ccc4c(c3)CCCC4)o2)cc1 | 24.9 | 0.6 | -0.0655 | 40.0 | 0.8 | 4.4
COc1ccc(OC)c(NC(=O)c2ccccc2OC(C)=O)c1 | x | x | -0.838 | x | x | x
COc1ccccc1N1CCN(C(=O)c2c(-c3ccccc3Cl)noc2C)CC1 | 93.9* | 0.3 | 0.463 | 65.1* | 0.1 | -1.8
CCOc1cc(NC(=O)C2CC2)c(OCC)cc1NC(=O)c1cccnc1 | 97.4* | 0.7 | x | 27.0 | 0 | x
Cc1c(O)c(CN2CCCC2)cc2c1oc(=O)c1ccccc12 | 57.2* | 1.5 | 2.05 | -51.4 | 0.4 | 5.2
CCOC(=O)C1CCN(C(=O)CN(c2ccc(OC)cc2)S(=O)(=O)c2c(C)nn(C)c2C)CC1 | 31.3 | 0.5 | 0.115 | 48.7 | 0.7 | 3.2
SMILES | CYP2C19 inh | CYP2C9 act | Cav32 inh | CYP2C9 inh | CYP2C19 act | HIV Rev-RRE inh
Cn1c(SCC(=O)OCC(=O)c2ccccc2)nnc1-c1cccs1 | 27.3 | 0.8 | 0.777 | 20.7 | 0.7 | 7.3
NC(=O)NCCC1=CCCCC1 | -1.2 | 0.9 | x | 5.3 | 1 | 0.4
Cn1nc(OC(=O)Nc2ccc(Cl)cc2)cc1C(F)(F)F | 19.6 | 0.7 | -0.1 | 30.1 | 0.8 | 5.6
COc1ccc(CNC(=O)CN2C(=O)C3CCCN3c3ncc(Cl)cc32)cc1 (stereo unspecified) | 82.5* | 0.5 | -1.7 | 52.1* | 0.2 | -2.0
O=C(Nc1ccc(Cn2nnc3ccccc32)cc1)c1ccco1 | -7.3 | 0.9 | 1.15 | 7.6 | 1.1 | -4.2
COC(=O)c1ccccc1NC(=O)CN(C)S(=O)(=O)c1ccc(OC)c(C)c1 | 99.6* | 1.1 | -3.63 | -14.2 | 0 | 14.0
O=C(C1CCC1)N1CCC(c2nc3c(nnn3Cc3c(F)cccc3Cl)c(=O)[nH]2)CC1 | 17.8 | 0.3 | 1.3 | 71.2* | 0.8 | 7.8
COc1ccccc1N1CCN(C(=O)c2ccc(S(=O)(=O)N3CCCCCC3)cc2)CC1 | 52.4* | 0.3 | -0.00894 | 71.4* | 0.5 | 1.6
O=C(Nc1ccc(Cl)cc1)Nc1ccc2c(c1)N1CCN=C1S2 | 41.5 | 0.3 | -1.16 | 66.9* | 0.6 | 3.4
COc1ccccc1C1C(C(=O)c2sc(C)nc2C)=C(O)C(=O)N1CCN1CCOCC1 (stereo unspecified) | -4.0 | 1.1 | 0.0948 | -8.0 | 1 | x
Cc1cc(C(C)(C)C)cc(S(=O)(=O)NCCO)c1C | 42.5 | 3* | 0.0417 | -196.9 | 0.6 | -0.2
N#Cc1cc2c(nc1SCc1cccnc1)CCCCC2 | 80.0* | 0.5 | -3.47 | 49.7 | 0.2 | 3.4
CCCS(=O)(=O)N1CCN(c2ccccn2)CC1 | 69.3* | 0.6 | 0.183 | 39.5 | 0.3 | 5.1
COc1ccc(CCNC(=O)c2c(C)noc2C)cc1 | 13.8 | 0.9 | 1.16 | 11.7 | 0.9 | 8.7
O=C(Cc1ccccc1)Nc1nc2ccccc2[nH]1 | 42.1 | 0.7 | 0.138 | 34.5 | 0.6 | 11.4
O=C(CSc1nnnn1-c1ccccc1)NC(=O)NCc1ccco1 | -0.6 | 1.4 | -0.0349 | -36.3 | 1 | 5.1
CC1(C)Cc2c(c(N3CCOCC3)nc3sc4c(N5CCOCC5)nnnc4c23)CS1 | 19.5 | 0.2 | x | 77.9* | 0.8 | 7.8
Cc1cc(C)cc(NC(=O)C2CCCN(S(=O)(=O)c3cnc[nH]3)C2)c1 (stereo unspecified) | 80.9* | 0.1 | -0.0166 | 92.9* | 0.2 | 3.8
COc1cc(NC(=O)C2CCCN(S(=O)(=O)c3cnc[nH]3)C2)cc(OC)c1 (stereo unspecified) | 44.5 | 0.1 | -2.41 | 88.4* | 0.6 | -0.3
Cn1c(=O)c2cc(S(=O)(=O)N3CCC(c4ccccc4)CC3)ccc2n(C)c1=O | 19.5 | 0.3 | 2.26 | 68.4* | 0.8 | 1.4

High-throughput results as filed in PubChem BioAssay.
